Bioassay records (PubChem BioAssay)
TNAP inh hi DEA – TNAP (human) inhibition, high acceptor; P05186; purified TNAP, CDP-star luminescence, 1 M DEA; inhibition, % at 20 µM; 200,000 compounds, 0.03% hits; AID 1135;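 active = over 50% inhibition of tissue-nonspecific alkaline phosphatase at 20 µM in the single-dose screen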;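 also: plate controls were DMSO wells for no effect and EDTA-quenched wells as full inhibition for full effect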
Target sequence (P05186 whole entry, looked up): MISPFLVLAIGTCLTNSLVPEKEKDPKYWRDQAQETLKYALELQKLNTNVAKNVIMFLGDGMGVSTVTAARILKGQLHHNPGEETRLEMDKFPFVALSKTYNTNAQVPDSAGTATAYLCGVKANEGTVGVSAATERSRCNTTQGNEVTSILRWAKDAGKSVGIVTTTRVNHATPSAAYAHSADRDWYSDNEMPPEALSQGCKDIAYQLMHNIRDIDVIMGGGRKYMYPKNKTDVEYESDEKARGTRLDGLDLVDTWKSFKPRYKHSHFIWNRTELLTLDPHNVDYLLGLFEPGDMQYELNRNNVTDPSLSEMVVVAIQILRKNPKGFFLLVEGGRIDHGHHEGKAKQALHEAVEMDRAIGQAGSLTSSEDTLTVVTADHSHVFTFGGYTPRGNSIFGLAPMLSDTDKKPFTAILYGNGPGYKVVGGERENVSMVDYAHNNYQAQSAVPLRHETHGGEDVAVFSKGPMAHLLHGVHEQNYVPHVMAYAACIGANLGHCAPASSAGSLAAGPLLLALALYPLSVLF
HCT116 PTEN-null – suppresses growth of cells with PTEN deletion; 140,000 compounds, 1.2% hits; HCT116 PTEN-null viability, CellTiter-Glo, 60 h; hits give low values; viability, % at 10 µM;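 active = viability at or below a set limit, 4 SD under the median of all tested compounds, cut at about 3.7% in these data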;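 also: PTEN knockout HCT116 line with beta catenin targeted HCT116 as companion control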
bCat KO growth – beta-catenin-lacking colon tumor cell growth suppression; HCT116 beta-catenin knockout viability, CellTiter-Glo, 60 h; hits give low values; viability, % at 10 µM; 140,000 compounds, 1.5% hits; AID 818;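 active = viability at or under a set limit, the compound median less 4 SD, cut at about 6% in these data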;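 also: 0% = Hyamine 1622 control at 20 µM and 100% = untreated cell control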
L major viab – inhibitors of Leishmania major promastigote growth; Leishmania major promastigotes, resazurin fluorescence viability; inhibition, % at 10 µM; 200,000 compounds, 9% hits; AID 1063; in the data active = inhibition above about 50%;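 also: promastigotes grown with compound for 44 hours at 28 °C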
TNAP inh noacc – blocks human TNAP activity with no phosphate acceptor present. AID 1012. inhibition, % at 20 µM. 200,000 compounds, 0.26% hits. purified TNAP, CDP-star luminescence, 30 min;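 active = tissue-nonspecific alkaline phosphatase inhibition above about 50% at 20 µM in the single-dose screen, limit read from the data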;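 also: 0% = DMSO negative control and 100% = EDTA positive control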
TNAP act hi DEA – TNAP (human) activation, high acceptor; P05186; purified TNAP, CDP-star luminescence, 1 M DEA, 30 min; hits give high values; 0 = EDTA background, 1 = DMSO-only activity; activation factor at 20 µM; 200,000 tested, under 10 active; AID 1136;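 active = activation factor at least 2 at 20 µM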
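Measured by: Luminescent substrate turnover signal | Test system: Human TNAP | Input: TNAP 1/800 final | Dosing: 20 µM single point | Schedule: 30 min, room temperature | Controls: EDTA wells as negative control, DMSO wells as positive control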
Starred values were filed as active, the others as inactive; . = no result given. Hits are enriched below; roughly 9.6% of the tested compounds scored in any of these assays.

SMILES	TNAP inh hi DEA	HCT116 PTEN-null	bCat KO growth	L major viab	TNAP inh noacc	TNAP act hi DEA
Cc1ccc(N(CC(=O)NCc2ccccc2Cl)S(=O)(=O)c2cccs2)cc1	-9	74	81	2	-9	1.1
CCCC(c1nnnn1CC1CCCO1)N1CCN(c2nc3ccccc3s2)CC1 (stereo unspecified)	2	88	89	94*	-1	1
COc1ccc(NC(=O)CN2C(=O)N(C)Cc3ccccc32)c(C)c1	-4	.	.	-2	-11	1
Cc1cc2c(cc1C)C(c1cccc([N+](=O)[O-])c1)CC(=O)N2 (stereo unspecified)	-4	58	66	53*	-6	1
Cc1cc(C(C)(C)C)ccc1OCCCCN1CCCC1	-3	69	62	99*	-7	1
O=c1c2ccc(Cl)cc2nc(-c2cccc(C(F)(F)F)c2)n1O	-1	10	8	99*	-7	1
CCCN1C(=O)/C(=N\OCC(=O)NC23CC4CC(CC(C4)C2)C3)c2ccccc21	2	93	91	33	-24	1
CC(C)(C)c1ccc(C(=O)CC(=O)c2cc(Cl)ccc2O)cc1	-2	24	29	99*	-10	1
C=CCC(=O)OCC(=O)Nc1ccc(Oc2ccccc2)cc1	-6	.	.	97*	-3	1.1
CC(C)CC(=O)NC(=S)Nc1ccc(S(=O)(=O)N2CCCC2)cc1	2	.	.	11	-2	1
CSc1nc2ccc3nc(NC(=O)C4COc5ccccc5O4)sc3c2s1 (stereo unspecified)	2	95	95	78*	-5	1
COc1cc(/C=C(\C#N)C(=O)Nc2cccc3ncccc23)ccc1O	22	.	.	100*	20	0.8
O=C(N/C=C/c1ccc(Cl)cc1)NCc1ccc(Cl)cc1	-2	97	84	60*	-8	1
CCN(CC)C1=NS(=O)(=O)c2cc([N+](=O)[O-])ccc21	0	.	.	100*	-10	1
CCOC(=O)CC1=NN(c2ccccc2)C(=O)/C1=C\c1ccc(OC)cc1OC	2	99	93	-3	3	1
COc1ccc(-c2cc(C3CCN(c4cc(Cl)nc(N)n4)CC3)[nH]n2)cc1	-3	32	37	31	39	1
CC(C)c1ccccc1-n1c(SCC(=O)c2ccc3c(c2)NC(=O)CO3)nc2ccccc2c1=O	-3	.	.	67*	-7	1
CCN1CCN(c2cc(C)c3cc(NC(=O)Cc4ccccc4OC)ccc3n2)CC1	0	76	59	12	-13	1
COc1cc(/C=C2/CCc3ccccc3C2=O)cc(OC)c1OC	-2	4	10	55*	-6	1
COc1ccc2c(c1)S/C(=C\C(=O)c1ccncc1)N2C	6	110	96	97*	3	0.9
CCOC(=O)CN1C(=O)CN(c2ccc(C)c(C)c2)C1=O	-3	87	95	24	1	1
Cc1cccc(OCCOCCN2CCNCC2)c1C	2	75	72	8	-5	1
Cc1cc(NC(=O)CSc2ccc(Cl)cc2)no1	-2	99	101	4	0	1
COc1cc2oc3ccccc3c2cc1N(CC(=O)N(C)C)S(=O)(=O)c1ccccc1	-2	77	85	15	-1	1
O=C(CC1C(=O)CCCC1=O)c1ccccc1	-5	.	.	-4	-1	1.1
SMILES	TNAP inh hi DEA	HCT116 PTEN-null	bCat KO growth	L major viab	TNAP inh noacc	TNAP act hi DEA
COCCn1c(SCC(=O)Nc2ccc(C)cc2C)nc2c(oc3ccccc32)c1=O	-3	14	17	54*	-34	1
N/C(Cc1ccc(Cl)cc1)=N\OC(=O)C1CCCCC1	4	101	95	73*	1	1
CN1/C(=C\C=N\NC(=O)c2ccccc2Br)C(C)(C)c2ccccc21	3	24	21	50*	-30	1
O=C(NCc1cccnc1)c1ccc([N+](=O)[O-])o1	0	.	.	94*	-6	1
Fc1ccc(-c2csc3ncnc(N4CCc5ccccc5C4)c23)cc1	0	52	51	67*	-4	1
Cc1ccc(OCC(=O)NCCN2CCCC2)cc1	0	105	101	10	-5	1
CC(C)=C1C2CCC1C1C(=O)N(NC(=O)COc3ccc(Cl)c(C)c3)C(=O)C21 (stereo unspecified)	-2	98	103	76*	-9	1
Cc1[nH]nc2c1C(c1cc(Br)cs1)C(C#N)=C(N)O2 (stereo unspecified)	-2	2.1*	2.0*	99*	7	1
O=C(c1cc(F)c(F)cc1Cl)N1CCN(c2ccc([N+](=O)[O-])c3ncccc23)CC1	1	82	83	57*	-2	1
CCOC(=O)N1CCN(CC(=O)Nc2cccc(Br)c2)CC1	-2	90	126	-5	-13	1
CC(=O)c1cccc(NC(=S)NC(=O)c2ccc(C)cc2)c1	-7	.	.	-7	7	1.1
Cc1cccc(C)c1NC(=O)CCCN1CC(C)OC(C)C1 (stereo unspecified)	-1	124	94	66*	-5	1
O=C(CN1CCN(Cc2ccc(Cl)cc2)C1=O)NCCCN1CCOCC1	-5	101	91	-3	-16	1.1
COC(=O)c1ccc(-n2c(C)cc(C(=O)CCl)c2C)cc1	-2	.	.	101*	-15	1
CCc1nnc(NC(=O)c2ccncc2)s1	-6	86	100	-4	-17	1.1
Cc1ccc(-c2nn(-c3ccccc3)cc2C=C2C(=O)CC(C)(C)CC2=O)cc1	1	13	20	96*	17	1
CNC(=O)c1cc(Nc2nnc(-c3ccc(O)cc3)c3ccccc23)ccc1OC	-5	.	.	-2	31	1
Cc1ccc(S(=O)(=O)/N=C2/C=C(C3C(=O)CC(C)(C)CC3=O)C(=O)c3ccccc32)cc1	3	68	78	-1	0	1
OCC1(CO)COC(c2ccccc2)=N1	-2	.	.	4	-5	1
CCOC(=O)/C=C1\Nc2ccccc2OC1=O	1	59	53	64*	6	1
Cc1ccc(Cn2ccc(NC(=O)c3cc(-c4ccc(Cl)cc4)on3)n2)cc1	-2	91	93	57*	-4	1
Cc1cc(N)n2ncc(-c3ccc(Cl)cc3)c2n1	3	52	55	55*	-11	1
CCN1CCN(c2cc3c(nn2)Oc2ccccc2N3C)CC1	-1	95	78	15	-9	1
Cc1cc2ccccn2c1C(=O)Nc1cccc(Cl)c1	-7	.	.	-5	-12	1.1
Cn1c(=O)[nH]c(=O)c2c1nc(NCc1ccco1)n2Cc1ccccc1Cl	-2	.	.	0	-1	1
Cn1ccc(C(=O)Nc2ccc(Br)cc2Br)n1	-6	101	94	0	-12	1.1
